ChEMBL document CHEMBL1137710, “Synthesis and in vitro antitumor activity of new quinoxaline derivatives” (2009)

How the values were obtained:
Type in all cases: functional
LOX IMVI = assay: Growth inhibition of human LOXIMVI cells after 48 hrs by sulforhodamine B assay
Method in brief: (§1)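 NCI 60-human-tumor-cell-line panel, with compounds tested over a 5-log dose range. Values are taken from dose-response curves as log10 molar concentrations: GI50 is 50% net growth inhibition, TGI is total growth inhibition, and LC50 is 50% net cell death.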

OVCAR-3 = assay: Growth inhibition of human OVCAR-3 cells after 48 hrs by sulforhodamine B assay; details: OVCAR-3, 48 h; method in brief: as §1
ACHN = assay: Growth inhibition of human ACHN cells after 48 hrs by sulforhodamine B assay
KM12 = assay: Growth inhibition of human KM12 cells after 48 hrs by sulforhodamine B assay; details: KM12, 48 h; method in brief: as §1
A498 = assay: Growth inhibition of human A498 cells after 48 hrs by sulforhodamine B assay; details: A498, 48 h; method in brief: as §1
NCI-H522 = assay: Growth inhibition of human NCI-H522 cells after 48 hrs by sulforhodamine B assay; details: NCI-H522, 48 h; method in brief: as §1
HCT-15 = assay: Growth inhibition of human HCT15 cells after 48 hrs by sulforhodamine B assay; details: HCT-15, 48 h; method in brief: as §1
CCRF-CEM = assay: Growth inhibition of human CCRF-CEM cells after 48 hrs by sulforhodamine B assay; method in brief: as §1
CAKI-1 = assay: Growth inhibition of human Caki1 cells after 48 hrs by sulforhodamine B assay; details: CAKI-1, 48 h; method in brief: as §1
SR = assay: Growth inhibition of human SR cells after 48 hrs by sulforhodamine B assay
Method in brief: (§2)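 Run in the NCI 60-human-tumour-cell-line panel, tested over a 5-log dose range. Dose–response curves gave three values per cell line, each as a log10 molar concentration: GI50 (50% inhibition of net cell growth), TGI (total inhibition of net growth) and LC50 (50% net cell death). The mean graph midpoint is the arithmetic mean over all lines, with insensitive lines entered at the highest concentration tested.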

K562 = assay: Growth inhibition of human K562 cells after 48 hrs by sulforhodamine B assay; details: K562, 48 h; method in brief: as §1
[1] = Growth inhibition of human Hs 578T cells after 48 hrs by sulforhodamine B assay; method in brief: as §1
SN12C = assay: Growth inhibition of human SN12C cells after 48 hrs by sulforhodamine B assay; method in brief: as §2
SK-MEL-2 = assay: Growth inhibition of human SK-MEL-2 cells after 48 hrs by sulforhodamine B assay; details: SK-MEL-2, 48 h; method in brief: as §1
Malme-3M = assay: Growth inhibition of human MALME-3M cells after 48 hrs by sulforhodamine B assay; method in brief: as §1
OVCAR-5 = assay: Growth inhibition of human OVCAR5 cells after 48 hrs by sulforhodamine B assay; details: OVCAR-5, 48 h; method in brief: as §1
NCI-H322M = assay: Growth inhibition of human NCI-H322M cells after 48 hrs by sulforhodamine B assay; method in brief: as §1
HL-60(TB) = assay: Growth inhibition of human HL-60(TB) cells after 48 hrs by sulforhodamine B assay; details: HL-60, 48 h
Method in brief: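 Tested only on compounds active in a three-line prescreen, in the NCI 60-human-tumour-cell-line panel over a 5-log dose range. Values come from dose–response curves as log10 molar GI50, the concentration inhibiting 50% net cell growth. Log10 TGI (total growth inhibition) and log10 LC50 (50% net cell death) were derived too. Mean graph midpoints include insensitive lines at the highest concentration tested.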

BT-549 = assay: Growth inhibition of human BT549 cells after 48 hrs by sulforhodamine B assay; details: BT-549, 48 h; method in brief: as §1
NCI/ADR-RES = assay: Growth inhibition of human NCI/ADR-RES cells after 48 hrs by sulforhodamine B assay; method in brief: as §1
HT-29 = assay: Growth inhibition of human HT-29 cells after 48 hrs by sulforhodamine B assay; details: HT-29, 48 h; method in brief: as §1
T47D = assay: Growth inhibition of human T47D cells after 48 hrs by sulforhodamine B assay; method in brief: as §2
HOP-62 = assay: Growth inhibition of human HOP62 cells after 48 hrs by sulforhodamine B assay; details: HOP-62, 48 h; method in brief: as §1
HOP-92 = assay: Growth inhibition of human HOP92 cells after 48 hrs by sulforhodamine B assay; details: HOP-92, 48 h; method in brief: as §1
EKVX = assay: Growth inhibition of human EKVX cells after 48 hrs by sulforhodamine B assay; method in brief: as §1
SNB-75 = assay: Growth inhibition of human SNB75 cells after 48 hrs by sulforhodamine B assay; details: SNB-75, 48 h; method in brief: as §2
UO-31 = assay: Growth inhibition of human UO31 cells after 48 hrs by sulforhodamine B assay; details: UO-31, 48 h; method in brief: as §2
786-0 = assay: Growth inhibition of human 786-0 cells after 48 hrs by sulforhodamine B assay; details: 786-0, 48 h; method in brief: as §1
[2] = read-out: pLC50 (the source's name) (converted)

COc1cc(OC)cc(Oc2nc3cc(N)cc(N)c3nc2-c2ccccc2)c1
GI50 (LOX IMVI): 2.95 µM | TGI (LOX IMVI; read-out: pTGI (converted)): 12.9 µM | GI50 (OVCAR-3): 2.24 µM | CC50 (OVCAR-3; [2]): 55 µM | TGI (OVCAR-3; read-out: pTGI (converted)): 8.71 µM | GI50 (ACHN): 14.8 µM | TGI (ACHN; read-out: pTGI (converted)): 33.9 µM | GI50 (KM12): 1.02 µM | TGI (KM12; read-out: pTGI (converted)): 6.03 µM | GI50 (A498): > 100 µM | CC50 (A498; [2]): > 100 µM | TGI (A498; read-out: pTGI (converted)): > 100 µM | GI50 (NCI-H522): 0.891 µM | TGI (NCI-H522; read-out: pTGI (converted)): 4.27 µM | GI50 (HCT-15): 2.04 µM | TGI (HCT-15; read-out: pTGI (converted)): 12.3 µM | GI50 (CCRF-CEM): 1.95 µM | TGI (CCRF-CEM; read-out: pTGI (converted)): 8.71 µM | GI50 (CAKI-1): 16.2 µM | CC50 (CAKI-1; [2]): 79.4 µM | TGI (CAKI-1; read-out: pTGI (converted)): 36.3 µM | GI50 (SR): 1.86 µM | TGI (SR; read-out: pTGI (converted)): 28.8 µM | GI50 (K562): 3.8 µM | TGI (K562; read-out: pTGI (converted)): 32.4 µM | GI50 [1]: 1.32 µM | CC50 [1, 2]: 25.7 µM | TGI ([1]; read-out: pTGI (converted)): 4.17 µM | GI50 (SN12C): 17 µM | CC50 (SN12C; [2]): 69.2 µM | TGI (SN12C; read-out: pTGI (converted)): 34.7 µM | GI50 (SK-MEL-2): 2.29 µM | CC50 (SK-MEL-2; [2]): 38 µM | TGI (SK-MEL-2; read-out: pTGI (converted)): 10.2 µM | GI50 (Malme-3M): 0.427 µM | CC50 (Malme-3M; [2]): 30.2 µM | TGI (Malme-3M; read-out: pTGI (converted)): 5.13 µM | GI50 (OVCAR-5): 3.24 µM | CC50 (OVCAR-5; [2]): 40.7 µM | TGI (OVCAR-5; read-out: pTGI (converted)): 16.2 µM | GI50 (NCI-H322M): 2.24 µM | TGI (NCI-H322M; read-out: pTGI (converted)): 15.1 µM | GI50 (HL-60(TB)): 3.09 µM | TGI (HL-60(TB); read-out: pTGI (converted)): 25.7 µM | GI50 (BT-549): 1.48 µM | CC50 (BT-549; [2]): 38 µM | TGI (BT-549; read-out: pTGI (converted)): 6.92 µM | GI50 (NCI/ADR-RES): 1.12 µM | CC50 (NCI/ADR-RES; [2]): 18.2 µM | TGI (NCI/ADR-RES; read-out: pTGI (converted)): 3.89 µM | GI50 (HT-29): 4.37 µM | TGI (HT-29; read-out: pTGI (converted)): 17.8 µM | GI50 (T47D): 2.34 µM | CC50 (T47D; [2]): 51.3 µM | TGI (T47D; read-out: pTGI (converted)): 9.12 µM | GI50 (HOP-62): 2.14 µM | TGI (HOP-62; read-out: pTGI (converted)): 12.9 µM | GI50 (HOP-92): 1.35 µM | TGI (HOP-92; read-out: pTGI (converted)): 8.91 µM | GI50 (EKVX): 3.8 µM | TGI (EKVX; read-out: pTGI (converted)): 19.5 µM | GI50 (SNB-75): 0.126 µM | TGI (SNB-75; read-out: pTGI (converted)): 2.69 µM | GI50 (UO-31): 11.5 µM | CC50 (UO-31; [2]): 72.4 µM | TGI (UO-31; read-out: pTGI (converted)): 28.8 µM | GI50 (786-0): 15.1 µM | CC50 (786-0; [2]): > 100 µM | TGI (786-0; read-out: pTGI (converted)): 41.7 µM
